One may read the IC50 as the concentration needed to halve the response being measured. Low readings indicate inhibition by little substance, high ones a need for much substance. Broadly, the inhibition is the drop in the measured response relative to a control, in per cent. Broadly, the ΔTm is the change in melting temperature against a reference sample.

Molecules are shown by their SMILES.

The results in this text go back to ChEMBL document CHEMBL1806460, “Synthesis of rotenoid derivatives with cytotoxic and topoisomerase II inhibitory activities” (Bioorg Med Chem Lett, 2011).

Test [1] concerns KB. Description: Cytotoxicity against human KB cells after 3 days by MTT assay. In kind it is functional, cell-based. Particulars: 72 h. In short, it runs like this:
(§1)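 Cells were cultured per supplier instructions at 2–4 × 10⁴ cells/well in medium with 10% (v/v) FBS, overnight at 37 °C under 5% CO₂. Compounds were then added, and after 3 days MTT was added to 0.5 mg/mL final for 4 h. Medium was replaced for solubilization with glycine pH 10.5. Doxorubicin was the positive control, and IC₅₀ values were derived.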

Test [2] relates to BT-474. The experiment in a line: Cytotoxicity against human BT474 cells after 3 days by MTT assay. In kind it is functional, cell-based. Particulars: BT-474, 72 h. In short, it runs like this:
as §1

The nature of test [3]: Cytotoxicity against human KATO cells after 3 days by MTT assay. In kind it is functional, cell-based. Particulars: 72 h. In short, it runs like this: as §1
(Tetrazolium assays rely on reduction of a dye to a coloured formazan, in cell work by metabolically active cells.)

For test [4], the system named is HepG2. The experiment in a line: Cytotoxicity against human HepG2 cells after 3 days by MTT assay. The class given is functional, cell-based. To be noted: HepG2, 72 h. In short, it runs like this: as §1
The subject of test [5] is MCF7. Description: Cytotoxicity against human MCF7 cells after 3 days by MTT assay. The class given is functional, cell-based. Particulars: MCF7, 72 h. In short, it runs like this: as §1
The test system of test [6] is NCI-H187. Description: Cytotoxicity against human NCI-H187 cells after 3 days by MTT assay. The class given is functional, cell-based. To be noted: NCI-H187, 72 h. In short, it runs like this:
as §1

Test [7] deals with SW-620. Description: Cytotoxicity against human SW620 cells after 3 days by MTT assay. In kind it is functional, cell-based. Particulars: SW-620, 72 h. In short, it runs like this: as §1
Test [8] in a line: Cytotoxicity against human ChaGo cells after 3 days by MTT assay. The class given is functional, cell-based. Particulars: 72 h. In short, it runs like this: as §1
For test [9], the target named is DNA topoisomerase 2-alpha (Homo sapiens) (UniProt P11388). Description: Inhibition of human topoisomerase 2alpha-mediated relaxation of supercoiled pBR322 at 100 uM after 30 mins by electrophoresis analysis.
Test [10] relates to Nucleic Acid. Description: Binding affinity to calf thymus DNA assessed as increase in melting temperature (reference value: 56.4 degC). To be noted: Bos taurus. The class given is nucleic-acid assay.
The test system of test [11] is Nucleic Acid. The experiment in a line: Binding affinity to calf thymus DNA assessed as change in melting temperature. In kind it is nucleic-acid assay. To be noted: Bos taurus.
The target of test [12] is DNA topoisomerase 2-alpha (Homo sapiens) (UniProt P11388). The experiment in a line: Inhibition of human topoisomerase 2alpha-mediated relaxation of supercoiled pBR322 at 20 uM after 30 mins by electrophoresis analysis.

Chain of DNA topoisomerase 2-alpha (Homo sapiens) (P11388 whole entry): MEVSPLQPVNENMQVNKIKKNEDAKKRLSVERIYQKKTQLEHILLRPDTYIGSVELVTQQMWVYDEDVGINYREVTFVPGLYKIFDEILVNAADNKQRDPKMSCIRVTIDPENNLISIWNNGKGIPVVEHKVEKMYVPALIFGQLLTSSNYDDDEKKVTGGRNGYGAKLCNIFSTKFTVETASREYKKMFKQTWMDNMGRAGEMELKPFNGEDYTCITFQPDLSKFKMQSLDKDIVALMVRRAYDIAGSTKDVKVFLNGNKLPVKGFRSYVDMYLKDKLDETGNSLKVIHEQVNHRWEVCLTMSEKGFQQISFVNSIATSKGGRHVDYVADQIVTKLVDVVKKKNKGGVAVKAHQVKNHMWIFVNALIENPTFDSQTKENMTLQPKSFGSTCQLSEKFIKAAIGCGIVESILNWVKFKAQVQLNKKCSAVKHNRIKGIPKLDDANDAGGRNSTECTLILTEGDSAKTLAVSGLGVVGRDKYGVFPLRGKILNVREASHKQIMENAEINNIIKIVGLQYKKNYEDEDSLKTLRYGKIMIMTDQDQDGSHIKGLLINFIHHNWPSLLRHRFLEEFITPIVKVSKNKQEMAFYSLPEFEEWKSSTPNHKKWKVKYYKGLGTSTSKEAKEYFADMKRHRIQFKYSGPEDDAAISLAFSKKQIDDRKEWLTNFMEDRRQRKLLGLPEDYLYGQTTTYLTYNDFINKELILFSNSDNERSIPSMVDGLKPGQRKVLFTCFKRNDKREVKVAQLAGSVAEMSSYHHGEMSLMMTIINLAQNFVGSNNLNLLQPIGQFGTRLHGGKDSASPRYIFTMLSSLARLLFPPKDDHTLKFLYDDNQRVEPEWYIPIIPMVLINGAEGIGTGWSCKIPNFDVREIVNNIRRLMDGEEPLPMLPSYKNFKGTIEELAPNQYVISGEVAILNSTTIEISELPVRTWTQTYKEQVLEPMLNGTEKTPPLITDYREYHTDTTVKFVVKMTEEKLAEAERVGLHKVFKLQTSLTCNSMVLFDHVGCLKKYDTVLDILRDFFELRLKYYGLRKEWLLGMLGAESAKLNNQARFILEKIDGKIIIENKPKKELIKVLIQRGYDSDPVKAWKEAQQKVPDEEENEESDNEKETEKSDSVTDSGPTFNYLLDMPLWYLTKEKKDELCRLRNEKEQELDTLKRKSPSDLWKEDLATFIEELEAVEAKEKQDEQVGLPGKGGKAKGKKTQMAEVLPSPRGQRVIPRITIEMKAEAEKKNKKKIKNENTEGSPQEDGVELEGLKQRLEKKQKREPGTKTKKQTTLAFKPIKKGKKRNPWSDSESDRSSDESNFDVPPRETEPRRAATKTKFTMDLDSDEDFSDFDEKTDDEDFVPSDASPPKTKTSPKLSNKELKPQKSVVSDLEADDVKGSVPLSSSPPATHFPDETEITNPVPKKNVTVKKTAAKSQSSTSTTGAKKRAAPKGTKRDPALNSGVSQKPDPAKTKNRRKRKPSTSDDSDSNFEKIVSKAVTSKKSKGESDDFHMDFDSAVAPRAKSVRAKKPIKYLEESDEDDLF

On to `COc1cc(OCC(O)CN(CCO)CCO)c2c(c1)O[C@@H]1COc3cc(OC)c(OC)cc3[C@]1(O)C2=O` (stereo not given in full), for which the IC50 in test [1], in test [2], in test [3], in [4], in [5] and in test [6] was above 100 µM throughout. Besides, the IC50 in [7] and in [8] was above 100 µM each time. The inhibition in test [9] came out at 49.1%.

With `COc1cc(OCC(O)CO)c2c(c1)O[C@@H]1COc3cc(OC)c(OC)cc3[C@]1(O)C2=O` (mixture of isomers), the IC50 was 13.4 µM in test [1]; above 100 µM in test [2]; above 100 µM in [3]; above 100 µM in [4]; above 100 µM in test [5]; 13.9 µM in test [6]. Besides, the IC50 in test [7] was 8.04 µM; in [8] it was above 100 µM. In test [9], the inhibition was 38.8%.

With `COCC(O)COc1cc(OC)cc2c1C(=O)[C@@]1(O)c3cc(OC)c(OC)cc3OC[C@H]1O2` (mixture of isomers), the IC50 in [1] was 46.9 µM; in test [2], above 100 µM; in test [3] it was above 100 µM; in test [4], above 100 µM; in test [5], above 100 µM; in [6], 11.7 µM. Moreover, the IC50 in test [7] and in test [8] was above 100 µM in each case. Further, in [9], the inhibition was 58.4%.

Consider `COc1cc(OCC(O)CN2CCC(=O)CC2)c2c(c1)O[C@@H]1COc3cc(OC)c(OC)cc3[C@]1(O)C2=O` (mixture of isomers), for which the IC50 in test [1] is above 100 µM; in test [2] it was above 100 µM; in test [3], above 100 µM; in test [4], above 100 µM; in test [5] it was 48.6 µM; in [6] it was above 100 µM. The IC50 in test [7] and in test [8] was above 100 µM each time. In test [9], this compound displayed an inhibition of 54.2%.

In the case of `COc1cc(OCC(O)CNCC(O)c2ccccc2)c2c(c1)O[C@@H]1COc3cc(OC)c(OC)cc3[C@]1(O)C2=O` (mixture of isomers), the IC50 in test [1] was 46.4 µM; in [2], above 100 µM; in test [3], above 100 µM; in test [4], above 100 µM; in test [6], 22.1 µM; in test [7] it was above 100 µM. Further, the IC50 in test [8] was above 100 µM. Also, the inhibition in test [9] stood at 60.4%.

In the case of `COc1cc(OCC(O)CCl)c2c(c1)O[C@@H]1COc3cc(OC)c(OC)cc3[C@]1(O)C2=O` (mixture of isomers), the IC50 in test [1] was 14.8 µM; in [2] it was 1.57 µM; in test [3], 1.09 µM; in test [4], 0.81 µM; in [5], 24.9 µM; in test [6], 6.61 µM. The IC50 in [7] is 1.09 µM; in test [8], above 100 µM. The compound also had an inhibition in [9] of 58.3%.

Consider `COc1cc(OCC(O)CNCc2ccccc2)c2c(c1)O[C@@H]1COc3cc(OC)c(OC)cc3[C@]1(O)C2=O` (mixture of isomers), for which the IC50 is 32.3 µM in test [1]; 0.62 µM in test [2]; 0.67 µM in [3]; 0.72 µM in test [4]; 34.6 µM in [5]; 35.5 µM in test [6]. Moreover, the IC50 in test [7] stood at 0.59 µM; in test [8], 31 µM. For the same compound, in [10], the Tm is 68 °C. The ΔTm in test [11] was 10.7 °C. Also, the inhibition in [9] was determined as 81.7%.

`COc1cc(OCC2CO2)c2c(c1)O[C@@H]1COc3cc(OC)c(OC)cc3[C@]1(O)C2=O` (mixture of isomers): the IC50 came to 32.9 µM in test [1]; 0.45 µM in test [2]; 0.63 µM in test [3]; 0.55 µM in test [4]; 5.63 µM in test [5]; 27.8 µM in [6]. Further, the IC50 in test [7] is 0.38 µM; in test [8] it was 0.57 µM. Also, in [10], the Tm stood at 59.3 °C. Moreover, the ΔTm in test [11] worked out at 2 °C. The compound further registered an inhibition in [9] of 68.3%.

`COc1cc(OCC(O)CNCCN2CCOCC2)c2c(c1)O[C@@H]1COc3cc(OC)c(OC)cc3[C@]1(O)C2=O` (mixture of isomers): the IC50 in test [1] amounted to 26.3 µM; in [2], 0.45 µM; in [3], 1.94 µM; in test [4], 0.56 µM; in test [5], 36.8 µM; in test [6], 4.7 µM. The IC50 in test [7] turned out to be 0.54 µM; in test [8], 40.2 µM. Moreover, the Tm in test [10] worked out at 66.1 °C. Further, the ΔTm in [11] was determined as 8.8 °C. The same compound came in with an inhibition in test [9] of 77.1%.

As for `COc1cc(O)c2c(c1)O[C@@H]1COc3cc(OC)c(OC)cc3[C@]1(O)C2=O`, the IC50 in [1] is 13.3 µM; in test [2] it was above 100 µM; in test [3], above 100 µM; in test [4], above 100 µM; in test [5] it was 23.7 µM; in test [6], 3.12 µM. Further, the IC50 in [7] and in test [8] was above 100 µM throughout. In addition, in test [10], the Tm is 57.3 °C. Further, the inhibition in test [9] came to 72.1%.

As to `COc1cc(OCC(O)CN2CCOCC2)c2c(c1)O[C@@H]1COc3cc(OC)c(OC)cc3[C@]1(O)C2=O` (mixture of isomers), the IC50 in test [1] is 26.5 µM; in test [2], 0.34 µM; in test [3], above 100 µM; in test [4], 0.61 µM; in test [5], 31.7 µM; in test [6], 2.93 µM. The IC50 turned out to be 0.73 µM in test [7] and 0.61 µM in [8]. The Tm in [10] was 65.1 °C. The inhibition in test [12] is 47.1%; in [9], 93.5%. Besides, the shift in melting temperature (ΔTm) in [11] was determined as 7.8 °C.

Regarding `COc1cccc2c1C(=O)c1c(O)c3c(c(O)c1C2=O)C[C@@](O)(C(=O)CO)C[C@@H]3O[C@H]1C[C@H](N)[C@H](O)[C@H](C)O1` [DOXORUBICIN], the IC50 in test [1] was 2.01 µM; in test [2] it was 0.07 µM; in [3], 0.33 µM; in test [4], 0.26 µM; in [6], 0.03 µM; in [7], 0.23 µM. Further, the IC50 in [8] was 0.83 µM. In test [9], this compound yielded an inhibition of 72.1%.

Consider `COc1cc(OCC(O)CNCCc2ccccc2)c2c(c1)O[C@@H]1COc3cc(OC)c(OC)cc3[C@]1(O)C2=O` (mixture of isomers), for which the IC50 was 23.5 µM in test [1]; above 100 µM in [2]; above 100 µM in [3]; above 100 µM in test [4]; 3.05 µM in [5]; 13.6 µM in test [6]. Also, the IC50 in [7] and in test [8] was above 100 µM each time. Also, the inhibition in test [9] was 66.7%.
